Laboratory results as given in ChEMBL document CHEMBL4190374, “Structure-Function Evaluation of Imidazopyridine Derivatives Selective for δ-Subunit-Containing γ-Aminobutyric Acid Type A (GABAA) Receptors” (J Med Chem, 2018).
Activity calls are given as the source filed them. The calls are words filed in the database; no cut-off is given here.

Key:
[1] = biological target: T1, Gamma-aminobutyric acid receptor subunit alpha-6/beta-3/delta (Rattus norvegicus, UniProt P18506+P30191+P63079); assay: Displacement of [3H]EBOB from rat GABA-A receptor alpha6beta3delta expressed in HEK293 cell membranes after 90 mins by liquid scintillation counting analysis
T1 sequence (P18506 whole entry): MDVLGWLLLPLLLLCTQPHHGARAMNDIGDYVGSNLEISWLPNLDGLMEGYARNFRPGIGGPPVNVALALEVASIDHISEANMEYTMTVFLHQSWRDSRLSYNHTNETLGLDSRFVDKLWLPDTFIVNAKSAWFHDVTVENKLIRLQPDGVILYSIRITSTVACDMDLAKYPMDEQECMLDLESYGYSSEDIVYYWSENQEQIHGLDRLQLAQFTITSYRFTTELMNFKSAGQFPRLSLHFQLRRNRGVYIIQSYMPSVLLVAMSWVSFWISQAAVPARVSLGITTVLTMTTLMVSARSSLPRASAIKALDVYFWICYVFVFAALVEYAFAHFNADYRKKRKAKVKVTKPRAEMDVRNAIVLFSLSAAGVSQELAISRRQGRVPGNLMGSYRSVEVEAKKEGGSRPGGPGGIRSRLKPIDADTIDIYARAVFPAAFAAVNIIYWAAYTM
T1 sequence (P30191 whole entry): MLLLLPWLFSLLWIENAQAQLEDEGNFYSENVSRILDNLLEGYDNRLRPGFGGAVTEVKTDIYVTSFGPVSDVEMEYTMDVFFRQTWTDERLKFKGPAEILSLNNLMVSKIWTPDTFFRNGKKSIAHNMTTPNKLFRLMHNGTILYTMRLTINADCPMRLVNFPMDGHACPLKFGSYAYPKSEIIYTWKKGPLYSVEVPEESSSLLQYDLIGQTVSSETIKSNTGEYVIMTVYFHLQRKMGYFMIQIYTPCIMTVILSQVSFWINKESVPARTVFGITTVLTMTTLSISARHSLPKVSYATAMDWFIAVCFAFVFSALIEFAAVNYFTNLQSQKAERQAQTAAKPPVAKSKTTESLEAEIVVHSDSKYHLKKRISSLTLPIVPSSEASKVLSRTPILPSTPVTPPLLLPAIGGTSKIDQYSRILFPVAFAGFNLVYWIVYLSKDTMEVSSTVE
T1 sequence (P63079 whole entry): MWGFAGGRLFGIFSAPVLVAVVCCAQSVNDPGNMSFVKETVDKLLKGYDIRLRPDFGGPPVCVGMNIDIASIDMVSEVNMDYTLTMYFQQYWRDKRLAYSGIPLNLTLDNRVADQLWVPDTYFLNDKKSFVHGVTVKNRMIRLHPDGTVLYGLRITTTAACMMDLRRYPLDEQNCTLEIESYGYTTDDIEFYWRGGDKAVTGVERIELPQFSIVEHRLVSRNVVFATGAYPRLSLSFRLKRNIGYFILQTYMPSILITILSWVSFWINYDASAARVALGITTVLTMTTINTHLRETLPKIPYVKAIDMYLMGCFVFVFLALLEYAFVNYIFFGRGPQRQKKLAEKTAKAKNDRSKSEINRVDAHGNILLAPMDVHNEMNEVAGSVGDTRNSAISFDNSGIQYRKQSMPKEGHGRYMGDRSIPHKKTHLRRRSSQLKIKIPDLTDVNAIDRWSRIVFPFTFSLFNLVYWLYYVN
Method in brief: (§1)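 Crude membranes from HEK 293 cells transiently Ca-phosphate-transfected with rat subunit cDNAs, harvested at 48 h. Membranes (150-200 µg protein) incubated with 3 nM [3H]EBOB in 50 mM Tris/citrate pH 7.3 plus 0.2 M NaCl. Compound up to 10 µM, final DMSO 0.1%, no GABA, 90 min at 21 °C. Bound radioligand collected by GF/C filtration and counted by scintillation.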

[2] = biological target: Gamma-aminobutyric acid receptor subunit alpha-6/beta-2/delta (Rattus norvegicus, UniProt P18506+P30191+P63138); assay: Displacement of [3H]EBOB from rat GABA-A receptor alpha6beta2delta expressed in HEK293 cell membranes after 90 mins by liquid scintillation counting analysis; method in brief: as §1
Chain of Gamma-aminobutyric acid receptor subunit alpha-6/beta-2/delta (P18506 whole entry): as the sequence (P18506 whole entry) above
Chain of Gamma-aminobutyric acid receptor subunit alpha-6/beta-2/delta (P30191 whole entry): as the sequence (P30191 whole entry) above
Chain of Gamma-aminobutyric acid receptor subunit alpha-6/beta-2/delta (P63138 whole entry): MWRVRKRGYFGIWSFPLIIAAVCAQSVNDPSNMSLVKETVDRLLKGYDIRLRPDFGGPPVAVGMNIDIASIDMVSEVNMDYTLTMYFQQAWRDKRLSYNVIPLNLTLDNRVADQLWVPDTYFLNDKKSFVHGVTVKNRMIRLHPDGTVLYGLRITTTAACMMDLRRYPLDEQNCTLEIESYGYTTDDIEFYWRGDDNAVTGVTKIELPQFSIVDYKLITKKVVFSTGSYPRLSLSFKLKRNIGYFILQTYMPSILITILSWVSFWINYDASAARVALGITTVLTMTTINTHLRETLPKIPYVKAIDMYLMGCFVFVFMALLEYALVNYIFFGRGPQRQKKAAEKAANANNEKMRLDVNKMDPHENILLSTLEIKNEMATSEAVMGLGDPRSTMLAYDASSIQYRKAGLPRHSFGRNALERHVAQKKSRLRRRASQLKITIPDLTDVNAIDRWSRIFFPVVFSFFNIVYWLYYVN

[3] = biological target: T2, Gamma-aminobutyric acid receptor subunit alpha-6/beta-3/gamma-2 (Rattus norvegicus) (UniProt P18508+P30191+P63079); assay: Displacement of [3H]EBOB from rat GABA-A receptor alpha6beta3gamma2 expressed in HEK293 cell membranes up to 10 uM after 90 mins by liquid scintillation counting analysis relative to control; method in brief: as §1
[4] = biological target: Gamma-aminobutyric acid receptor subunit alpha-6/beta-2/delta (Rattus norvegicus) (UniProt P18506+P30191+P63138); assay: Displacement of [3H]EBOB from rat GABA-A receptor alpha6beta2delta expressed in HEK293 cell membranes up to 10 uM after 90 mins by liquid scintillation counting analysis relative to control; method in brief: as §1
[5] = biological target: T3, Gamma-aminobutyric acid receptor subunit alpha-1/beta-3/gamma-2 (Rattus norvegicus) (UniProt P18508+P62813+P63079); assay: Displacement of [3H]EBOB from rat GABA-A receptor alpha1beta3gamma2 expressed in HEK293 cell membranes at 20 uM after 90 mins by liquid scintillation counting analysis relative to control
[6] = biological target: T4, Gamma-aminobutyric acid receptor subunit alpha-1/beta-3/delta (Rattus norvegicus) (UniProt P18506+P62813+P63079); assay: Displacement of [3H]EBOB from rat GABA-A receptor alpha1beta3delta expressed in HEK293 cell membranes at 20 uM after 90 mins by liquid scintillation counting analysis relative to control
[7] = biological target: T5, Gamma-aminobutyric acid receptor subunit alpha-4/beta-3 (Rattus norvegicus) (UniProt P28471+P63079); assay: Displacement of [3H]EBOB from rat GABA-A receptor alpha4beta3 expressed in HEK293 cell membranes at 20 uM after 90 mins by liquid scintillation counting analysis relative to control
[8] = biological target: T6, Gamma-aminobutyric acid receptor subunit alpha-4/beta-3/gamma-2 (Rattus norvegicus) (UniProt P18508+P28471+P63079); assay: Displacement of [3H]EBOB from rat GABA-A receptor alpha4beta3gamma2 expressed in HEK293 cell membranes at 20 uM after 90 mins by liquid scintillation counting analysis relative to control
[9] = biological target: T7, Gamma-aminobutyric acid receptor subunit alpha-4/beta-3/delta (Rattus norvegicus) (UniProt P18506+P28471+P63079); assay: Displacement of [3H]EBOB from rat GABA-A receptor alpha4beta3delta expressed in HEK293 cell membranes at 20 uM after 90 mins by liquid scintillation counting analysis relative to control
[10] = biological target: T8, Gamma-aminobutyric acid receptor subunit alpha-6/beta-3 (Rattus norvegicus) (UniProt P30191+P63079); assay: Displacement of [3H]EBOB from rat GABA-A receptor alpha6beta3 expressed in HEK293 cell membranes at 20 uM after 90 mins by liquid scintillation counting analysis relative to control
[11] = biological target: T8, Gamma-aminobutyric acid receptor subunit alpha-6/beta-3 (Rattus norvegicus); assay: (§2) Displacement of [3H]EBOB from rat GABA-A receptor alpha6beta3 expressed in HEK293 cell membranes after 90 mins in presence of GABA by liquid scintillation counting analysis
[12] = biological target: T9, Gamma-aminobutyric acid receptor subunit alpha-6/beta-3 (Rattus norvegicus, UniProt P30191+P63079); assay: as §2
T9 sequence (P30191 whole entry): as the sequence (P30191 whole entry) above
T9 sequence (P63079 whole entry): as the sequence (P63079 whole entry) above

[13] = biological target: T2, Gamma-aminobutyric acid receptor subunit alpha-6/beta-3/gamma-2 (Rattus norvegicus); assay: (§3) Displacement of [3H]EBOB from rat GABA-A receptor alpha6beta3gamma2 expressed in HEK293 cell membranes after 90 mins in presence of GABA by liquid scintillation counting analysis
[14] = biological target: T10, Gamma-aminobutyric acid receptor subunit alpha-6/beta-3/gamma-2 (Rattus norvegicus, UniProt P18508+P30191+P63079); assay: as §3
T10 sequence (P18508 whole entry): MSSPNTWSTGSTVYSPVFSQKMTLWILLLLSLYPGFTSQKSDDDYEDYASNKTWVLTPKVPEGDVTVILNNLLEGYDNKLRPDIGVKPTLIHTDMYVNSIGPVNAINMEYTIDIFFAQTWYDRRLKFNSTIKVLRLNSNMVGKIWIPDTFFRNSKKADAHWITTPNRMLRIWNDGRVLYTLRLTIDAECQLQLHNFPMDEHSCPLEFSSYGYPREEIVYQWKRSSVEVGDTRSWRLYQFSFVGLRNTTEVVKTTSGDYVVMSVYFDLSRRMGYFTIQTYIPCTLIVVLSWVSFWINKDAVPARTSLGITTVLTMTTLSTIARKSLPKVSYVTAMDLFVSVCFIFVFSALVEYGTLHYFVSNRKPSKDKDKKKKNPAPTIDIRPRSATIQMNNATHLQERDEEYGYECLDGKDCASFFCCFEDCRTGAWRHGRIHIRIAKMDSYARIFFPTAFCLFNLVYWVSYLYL
T10 sequence (P30191 whole entry): as the sequence (P30191 whole entry) above
T10 sequence (P63079 whole entry): as the sequence (P63079 whole entry) above

[15] = biological target: T11, Gamma-aminobutyric acid receptor subunit alpha-6/beta-3/delta (Rattus norvegicus) (UniProt P18506+P30191+P63079); assay: (§4) Displacement of [3H]EBOB from rat GABA-A receptor alpha6beta3delta expressed in HEK293 cell membranes after 90 mins in presence of GABA by liquid scintillation counting analysis
[16] = biological target: T1, Gamma-aminobutyric acid receptor subunit alpha-6/beta-3/delta; assay: as §4
[17] = biological target: GABA A receptor alpha-6/beta-2/gamma-2 (Rattus norvegicus) (UniProt P18508+P30191+P63138); assay: Displacement of [3H]EBOB from rat GABA-A receptor alpha6beta2gamma2 expressed in HEK293 cell membranes at 10 uM after 90 mins by liquid scintillation counting analysis relative to control; method in brief: as §1
[18] = biological target: T12, Gamma-aminobutyric acid receptor subunit alpha-6/beta-2 (Rattus norvegicus) (UniProt P30191+P63138); assay: Displacement of [3H]EBOB from rat GABA-A receptor alpha6beta2 expressed in HEK293 cell membranes at 10 uM after 90 mins by liquid scintillation counting analysis relative to control; method in brief: as §1
[19] = biological target: T11, Gamma-aminobutyric acid receptor subunit alpha-6/beta-3/delta (Rattus norvegicus); assay: Displacement of [3H]EBOB from rat GABA-A receptor alpha6beta3delta expressed in HEK293 cell membranes at 10 uM after 90 mins by liquid scintillation counting analysis relative to control; method in brief: as §1
[20] = biological target: T8, Gamma-aminobutyric acid receptor subunit alpha-6/beta-3 (Rattus norvegicus); assay: Displacement of [3H]EBOB from rat GABA-A receptor alpha6beta3 expressed in HEK293 cell membranes at 10 uM after 90 mins by liquid scintillation counting analysis relative to control; method in brief: as §1
[21] = biological target: T2, Gamma-aminobutyric acid receptor subunit alpha-6/beta-3/gamma-2 (Rattus norvegicus); assay: Displacement of [3H]EBOB from rat GABA-A receptor alpha6beta3gamma2 expressed in HEK293 cell membranes at 10 uM after 90 mins by liquid scintillation counting analysis relative to control; method in brief: as §1
[22] = biological target: T9, Gamma-aminobutyric acid receptor subunit alpha-6/beta-3; assay: Displacement of [3H]EBOB from rat GABA-A receptor alpha6beta3 expressed in HEK293 cell membranes after 90 mins by liquid scintillation counting analysis; method in brief: as §1
[23] = biological target: T10, Gamma-aminobutyric acid receptor subunit alpha-6/beta-3/gamma-2; assay: Displacement of [3H]EBOB from rat GABA-A receptor alpha6beta3gamma2 expressed in HEK293 cell membranes after 90 mins by liquid scintillation counting analysis; method in brief: as §1
[24] = biological target: T8, Gamma-aminobutyric acid receptor subunit alpha-6/beta-3 (Rattus norvegicus); assay: Displacement of [3H]EBOB from rat GABA-A receptor alpha6beta3 expressed in HEK293 cell membranes up to 10 uM after 90 mins by liquid scintillation counting analysis relative to control; method in brief: as §1
[25] = biological target: T11, Gamma-aminobutyric acid receptor subunit alpha-6/beta-3/delta (Rattus norvegicus); assay: Displacement of [3H]EBOB from rat GABA-A receptor alpha6beta3delta expressed in HEK293 cell membranes up to 10 uM after 90 mins by liquid scintillation counting analysis relative to control; method in brief: as §1
[26] = biological target: Gamma-aminobutyric acid receptor subunit alpha-6/beta-2 (Rattus norvegicus, UniProt P30191+P63138); assay: Displacement of [3H]EBOB from rat GABA-A receptor alpha6beta2 expressed in HEK293 cell membranes after 90 mins by liquid scintillation counting analysis; method in brief: as §1
Chain of Gamma-aminobutyric acid receptor subunit alpha-6/beta-2 (P30191 whole entry): as the sequence (P30191 whole entry) above
Chain of Gamma-aminobutyric acid receptor subunit alpha-6/beta-2 (P63138 whole entry): as the sequence (P63138 whole entry) above

[27] = biological target: Gamma-aminobutyric acid receptor subunit alpha-1/beta-3 (Rattus norvegicus) (UniProt P62813+P63079); assay: Displacement of [3H]EBOB from rat GABA-A receptor alpha1beta3 expressed in HEK293 cell membranes at 10 uM after 90 mins by liquid scintillation counting analysis relative to control; method in brief: as §1
[28] = biological target: T3, Gamma-aminobutyric acid receptor subunit alpha-1/beta-3/gamma-2 (Rattus norvegicus); assay: Displacement of [3H]EBOB from rat GABA-A receptor alpha1beta3gamma2 expressed in HEK293 cell membranes at 10 uM after 90 mins by liquid scintillation counting analysis relative to control; method in brief: as §1
[29] = biological target: T4, Gamma-aminobutyric acid receptor subunit alpha-1/beta-3/delta (Rattus norvegicus); assay: Displacement of [3H]EBOB from rat GABA-A receptor alpha1beta3delta expressed in HEK293 cell membranes at 10 uM after 90 mins by liquid scintillation counting analysis relative to control; method in brief: as §1
[30] = biological target: T5, Gamma-aminobutyric acid receptor subunit alpha-4/beta-3 (Rattus norvegicus); assay: Displacement of [3H]EBOB from rat GABA-A receptor alpha4beta3 expressed in HEK293 cell membranes up to 10 uM after 90 mins by liquid scintillation counting analysis relative to control; method in brief: as §1
[31] = biological target: T6, Gamma-aminobutyric acid receptor subunit alpha-4/beta-3/gamma-2 (Rattus norvegicus); assay: Displacement of [3H]EBOB from rat GABA-A receptor alpha4beta3gamma2 expressed in HEK293 cell membranes up to 10 uM after 90 mins by liquid scintillation counting analysis relative to control; method in brief: as §1
[32] = biological target: T7, Gamma-aminobutyric acid receptor subunit alpha-4/beta-3/delta (Rattus norvegicus); assay: Displacement of [3H]EBOB from rat GABA-A receptor alpha4beta3delta expressed in HEK293 cell membranes up to 10 uM after 90 mins by liquid scintillation counting analysis relative to control; method in brief: as §1
[33] = biological target: T12, Gamma-aminobutyric acid receptor subunit alpha-6/beta-2 (Rattus norvegicus); assay: Displacement of [3H]EBOB from rat GABA-A receptor alpha6beta2 expressed in HEK293 cell membranes up to 10 uM after 90 mins by liquid scintillation counting analysis relative to control; method in brief: as §1
[34] = species: Rattus norvegicus; assay: Selectivity ratio of IC50 for rat GABA-A receptor alpha6beta3delta expressed in HEK293 cells to IC50 for rat GABA-A receptor alpha6beta2delta expressed in HEK293 cells; type: cell-based

IC50 [1]	IC50 [2]	Imax [3]	Imax [4]	Imax [11]	IC50 [12]	Imax [13]	IC50 [14]	Imax [15]	IC50 [16]	inhibition [21]	Imax [25]	SMILES	also measured
2180 nM	2430 nM	10%	54%	26%	4070 nM	40%	4340 nM	51%	870 nM			CCCCOc1ccc(C(=O)Nc2c(-c3cccs3)nc3ccc(Br)cn23)cc1	inhibition [5]: inactive; inhibition [6]: inactive; inhibition [7]: inactive; inhibition [8]: inactive; inhibition [9]: inactive; inhibition [10]: inactive; Imax [17]: 13%; inhibition [18]: inactive
										inactive		O=C(Nc1c(-c2cccs2)nc2ccccn12)c1ccc(OCc2ccccc2)cc1	Imax [19]: 54%; inhibition [20]: inactive
1200 nM		103%									87%	O=C(Nc1c(-c2cccs2)nc2c(Br)cc(Br)cn12)c1ccc(F)cc1	IC50 [22]: 3060 nM; IC50 [23]: 3390 nM; Imax [24]: 91%
760 nM	270 nM		55%	57%	1290 nM	44%	1280 nM	55%	490 nM	inactive	53%	O=C(Nc1c(-c2cccs2)nc2c(Br)cc(Br)cn12)c1ccc(OCCCCF)cc1	IC50 [26]: 740 nM; inhibition [27]: inactive; inhibition [28]: inactive; inhibition [29]: inactive; inhibition [30]: inactive; inhibition [31]: inactive; inhibition [32]: inactive; Imax [33]: 33%; Ratio IC50 [34]: 3; Imax [20]: 11%; inhibition [17]: inactive
